Source: ChEMBL document CHEMBL4351007, “Synthesis and biological evaluation of (1,2,4)triazole[4,3-a]pyridine derivatives as potential therapeutic agents for concanavalin A-induced hepatitis” (Eur J Med Chem, 2019)
Calls of active or inactive are those of the source. No cut-off for these calls is given here.

Tests used:
RAW264.7 [1] = test: Inhibition of MCP-1 mediated chemotaxis in mouse RAW264.7 cells at 20 uM measured after 3 hrs by light microscopic analysis relative to control; type: functional; conditions: for inhibition at 20 µM: RAW264.7, 3 h
How it was run: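 RAW264.7 cells serum-starved for 3 h, then placed in the upper Transwell chamber in 0.5% BSA medium with compound (20 μM) or DMSO. Lower chamber held 200 ng/mL MCP-1. After 3 h at 37 °C, migrated cells fixed, crystal violet-stained and counted in randomly chosen fields. Inhibitory rate = 1 − N1/(N1+N2); three chambers per condition.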

L02 = test: Cytotoxicity against human LO2 cells assessed as cell viability at 20 uM measured after 24 hrs by MTT assay; type: cell-based; conditions: l02, 24 h
How it was run: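 LO2 human liver cells (1.5–5 × 10^3 per well) seeded overnight, then exposed to compound for 24 h. MTT (5 mg/mL stock) added for 2–4 h at 37 °C. Formazan dissolved in DMSO and absorbance read at 570 nm. Three replicate experiments.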

RAW264.7 [2] = test: Antiinflammatory activity in mouse RAW264.7 cells assessed as LPS-induced nitric oxide level at 20 uM preincubated for 1 hr followed by LPS treatment and measured after 23 hrs by Griess reagent based assay (reference value: 96.06 to 102.81%); type: functional
How it was run: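 RAW264.7 cells seeded at 1 × 10^5/mL and left overnight. Compound (20 μM) added 1 h before LPS at 1 μg/mL, then 23 h more incubation. Nitrite in supernatant read with Griess reagent at 540 nm and expressed as NO relative to the LPS-only wells (%).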

Mus musculus [3] = species on record: Mus musculus; test: Hepatoprotective activity in mouse model of Con-A induced autoimmune hepatitis assessed as reduction in Con-A induced CD11b-positive cells infiltration by […] microscopic analysis; type: functional, organism-based
How it was run: (§1)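 Livers collected 12 h after Con A 20 mg/kg i.v. plus compound 100 mg/kg i.p. Tissue formalin-fixed, paraffin-embedded and cut into 4–5 μm sections. Sections stained with H&E for light microscopy; further sections immunostained for CD4, CD11b and F4/80 and imaged by fluorescence microscopy.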

Mus musculus [4] = test: Antiinflammatory activity in mouse model of Con-A induced autoimmune hepatitis assessed as decrease in serum AST level at 100 mg/kg, ip measured after 12 hrs relative to control; type: functional; parameters: scale not given: the % may be the effect or the level left
How it was run: (§2)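 Female BALB/c mice, 6–8 weeks old, SPF housing. Con A 20 mg/kg given i.v., then compound 100 mg/kg i.p. in 40% PEG 400/60% saline; model group received vehicle. Killed at 12 h. Plasma ALT and AST measured on an automatic analyzer. Mean ± SD, n=5; ANOVA with Tukey's test.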

[5] = target: Transcription factor p65 (Mus musculus) (UniProt Q04207); test: Inhibition of Con A-induced NF-kappaB p65 translocation in mouse RAW264.7 cells incubated for 22 hrs by DAPI staining based laser scanning confocal microscopic analysis; type: cell-based
How it was run: (§3)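 RAW264.7 cells (2×10^4/well) seeded overnight and stimulated for 2 h with Con A (0.6 μM) or LPS (1 μg/mL), then compound at various concentrations for 22 h. Cells fixed in paraformaldehyde, permeabilized with Triton X-100 and blocked in BSA. Stained with anti-p65 and FITC secondary antibody, nuclei with DAPI; imaged by confocal microscopy.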

RAW264.7 [6] = test: Antiinflammatory activity against mouse RAW264.7 assessed as decrease in Con-A induced […] IL-10 expression level at 1 uM measured after 22 hrs by RT-PCR analysis; type: functional, cell-based
How it was run: (§4)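 RAW264.7 macrophages (DMEM, 10% FBS, 37 °C, 5% CO2) pretreated with Con A for 2 h, then compound at 1 μM for a further 22 h. mRNA quantified by SYBR real-time PCR (95 °C 30 s; 40 cycles of 95 °C 5 s, 60 °C 20 s), normalized to GAPDH, run in triplicate; mean ± SD, n=5.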

RAW264.7 [7] = test: Antiinflammatory activity against mouse RAW264.7 assessed as decrease in Con-A induced INF-gamma mRNA expression level at 1 uM measured after 22 hrs by RT-PCR analysis; type: functional, cell-based; how it was run: as §4
Mus musculus [8] = species on record: Mus musculus; test: Hepatoprotective activity in mouse model of Con-A induced autoimmune hepatitis assessed as decrease in necrosis of hepatocytes by H and E staining based […] microscopic analysis; type: functional, organism-based; how it was run: as §1
RAW264.7 [9] = test: Antiinflammatory activity against mouse RAW264.7 assessed as decrease in Con-A induced IL-6 mRNA expression level at 1 uM measured after 22 hrs by RT-PCR analysis; type: functional, cell-based; how it was run: as §4
Mus musculus [10] = species on record: Mus musculus; test: Hepatoprotective activity in mouse model of Con-A induced autoimmune hepatitis assessed as reduction in Con-A induced CD4-positive cells infiltration by […] microscopic analysis; type: functional, organism-based; how it was run: as §1
RAW264.7 [11] = test: Antiinflammatory activity against mouse RAW264.7 assessed as decrease in Con-A induced TNF-alpha mRNA expression level at 1 uM measured after 22 hrs by RT-PCR analysis; type: functional, cell-based; how it was run: as §4
[12] = target: Transcription factor p65 (Mus musculus) (UniProt Q04207); test: Inhibition of LPS-induced NF-kappaB p65 translocation in mouse RAW264.7 cells incubated for 22 hrs by DAPI staining based laser scanning confocal microscopic analysis; type: cell-based; how it was run: as §3
Mus musculus [13] = test: Antiinflammatory activity in mouse model of Con-A induced autoimmune hepatitis assessed as decrease in serum ALT level at 100 mg/kg, ip measured after 12 hrs relative to control; type: functional; parameters: scale not given: the % may be the effect or the level left; how it was run: as §2
Mus musculus [14] = test: Antiinflammatory activity in mouse model of Con-A induced autoimmune hepatitis assessed as of MDSC accumulation at 100 mg/kg by flow cytometry analysis (reference value: 11.31%); type: functional
How it was run: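 Female BALB/c mice given Con A 20 mg/kg i.v. plus compound 100 mg/kg i.p. (PEG 400/saline vehicle), livers taken at 12 h. Liver single-cell suspensions prepared by mechanical disruption and 1 mg/mL collagenase I digestion, with red cells lysed. 1×10^6 cells stained for CD11b and Gr-1; MDSC percentage determined by flow cytometry.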

Mus musculus [15] = species on record: Mus musculus; test: Hepatoprotective activity in mouse model of Con-A induced autoimmune hepatitis assessed as reduction in Con-A induced F4/80-positive cells infiltration by […] microscopic analysis; type: functional, organism-based; how it was run: as §1

Transcription factor p65 (Mus musculus), sequence (Q04207 whole entry): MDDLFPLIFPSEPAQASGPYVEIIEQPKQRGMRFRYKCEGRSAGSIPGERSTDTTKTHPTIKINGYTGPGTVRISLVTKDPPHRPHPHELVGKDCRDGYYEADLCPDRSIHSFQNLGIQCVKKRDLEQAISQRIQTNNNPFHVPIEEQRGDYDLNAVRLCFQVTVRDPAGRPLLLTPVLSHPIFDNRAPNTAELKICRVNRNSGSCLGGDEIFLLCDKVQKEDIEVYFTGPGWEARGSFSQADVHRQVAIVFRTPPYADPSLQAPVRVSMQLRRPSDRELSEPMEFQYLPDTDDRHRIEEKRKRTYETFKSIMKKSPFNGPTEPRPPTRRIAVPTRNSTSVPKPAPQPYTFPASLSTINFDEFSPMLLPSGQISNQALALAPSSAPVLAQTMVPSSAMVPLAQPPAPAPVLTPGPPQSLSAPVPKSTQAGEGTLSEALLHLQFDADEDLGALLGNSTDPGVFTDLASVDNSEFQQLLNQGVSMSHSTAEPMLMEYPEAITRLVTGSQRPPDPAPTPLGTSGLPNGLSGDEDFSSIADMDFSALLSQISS

O=C1NC(=O)/C(=C/c2ccc3nccnc3c2)S1
inhibition at 20 µM (RAW264.7 [1]): 40.5%

CCS(=O)(=O)Nc1cc(-c2ccccc2C(F)(F)F)cn2c(C)nnc12
Activity (L02): Non-Toxic | Activity (RAW264.7 [2]): 58.67%

CC(=O)Nc1cc(-c2ccccc2Cl)cn2c(C)nnc12
Activity (L02): Non-Toxic | Activity (RAW264.7 [2]): 48.41%

COc1ccc(F)cc1-c1cc(NC(=O)c2ccc(OCc3ccccc3)cc2Cl)c2nnc(C)n2c1
Activity (L02): Non-Toxic | Activity (RAW264.7 [2]): 32.06%

CCOc1ccc(C)cc1-c1cc(NC(C)=O)c2nnc(C)n2c1
Activity (L02): Non-Toxic | Activity (RAW264.7 [2]): 32.07%

CCS(=O)(=O)Nc1cc(-c2ccccc2Cl)cn2c(C)nnc12
Activity (L02): Non-Toxic | Activity (RAW264.7 [2]): 152.42%

COc1ncccc1-c1cc(NC(C)=O)c2nnc(C)n2c1
Activity (L02): Non-Toxic | Activity (RAW264.7 [2]): 54.04%

CC(=O)Nc1cc(-c2ccccc2)cn2c(C)nnc12
Activity (L02): Non-Toxic | Activity (RAW264.7 [2]): 44.71%

CC(=O)Nc1cc(-c2cccc(OC(F)(F)F)c2)cn2c(C)nnc12
Activity (L02): Non-Toxic | Activity (RAW264.7 [2]): 49.52%

CCS(=O)(=O)Nc1cc(-c2ccccc2OCc2ccccc2)cn2c(C)nnc12
Activity (L02): Non-Toxic | Activity (RAW264.7 [2]): 72.57%

CCS(=O)(=O)Nc1cc(-c2cccnc2OC)cn2c(C)nnc12
Activity (L02): Non-Toxic | Activity (RAW264.7 [2]): 49.93%

Cc1nnc2c(NC(=O)c3ccc(F)cc3)cc(-c3ccc(Cl)cc3)cn12
Activity (L02): Non-Toxic | Activity (RAW264.7 [2]): 42.88%

CC(=O)Nc1cc(-c2ccc(CN3CCOCC3)cc2)cn2c(C)nnc12
Activity (L02): Non-Toxic | Activity (RAW264.7 [2]): 42.4%

CC(=O)Nc1cc(-c2ccccc2-c2ccccc2)cn2c(C)nnc12
Activity (L02): Non-Toxic | Activity (RAW264.7 [2]): 49.03%

CCS(=O)(=O)Nc1cc(-c2cc(C)ccc2OC)cn2c(C)nnc12
Activity (L02): Non-Toxic | Activity (RAW264.7 [2]): 45.48%

CCOc1cc(F)ccc1-c1cc(NC(=O)C2CCCCC2)c2nnc(C)n2c1
Activity (L02): Non-Toxic | inhibition (RAW264.7 [1]): Active | Activity (RAW264.7 [2]): 37.8%

COc1ccc(C)cc1-c1cc(NC(C)=O)c2nnc(C)n2c1
Activity (L02): Non-Toxic | Activity (RAW264.7 [2]): 58.83%

COc1ccc(F)cc1-c1cc(NC(=O)c2c(F)cccc2F)c2nnc(C)n2c1
Activity (L02): Non-Toxic | Activity (RAW264.7 [2]): 61.96%

CCS(=O)(=O)Nc1cc(-c2ccccc2-c2ccccc2)cn2c(C)nnc12
Activity (L02): Non-Toxic | Activity (RAW264.7 [2]): 62.68%

CC(=O)Nc1cc(-c2ccccc2C(F)(F)F)cn2c(C)nnc12
Activity (L02): Non-Toxic | Activity (RAW264.7 [2]): 42.36%

CC(=O)Nc1cc(-c2ccccc2F)cn2c(C)nnc12
Activity (L02): Non-Toxic | Activity (RAW264.7 [2]): 83.06%

CCOc1cc(F)ccc1-c1cc(NC(C)=O)c2nnc(C)n2c1
Activity (L02): Non-Toxic | Activity (RAW264.7 [2]): 65.85%

Cc1nnc2c(NC(=O)c3cccc(C(F)(F)F)c3)cc(-c3ccc(Cl)cc3)cn12
Activity (L02): Non-Toxic | Activity (RAW264.7 [2]): 30.98%

CCS(=O)(=O)Nc1cc(-c2cccc(C(F)(F)F)c2)cn2c(C)nnc12
Activity (L02): Non-Toxic | Activity (RAW264.7 [2]): 27.18%

CCCOc1ccc(Cl)cc1-c1cc(NC(=O)c2ccccc2F)c2nnc(C)n2c1
Activity (L02): Non-Toxic | Activity (RAW264.7 [2]): 77.73%

COc1cccc(-c2cc(NC(C)=O)c3nnc(C)n3c2)c1
Activity (L02): Non-Toxic | Activity (RAW264.7 [2]): 55.3%

CCS(=O)(=O)Nc1cc(-c2ccccc2)cn2c(C)nnc12
Activity (L02): Non-Toxic | Activity (RAW264.7 [2]): 44.44%

CCCOc1ccc(Cl)cc1-c1cc(NC(C)=O)c2nnc(C)n2c1
Activity (L02): Non-Toxic | Activity (RAW264.7 [2]): 49.05%

CCS(=O)(=O)Nc1cc(-c2cc(Cl)ccc2OCc2ccccc2)cn2c(C)nnc12
Activity (L02): Non-Toxic | inhibition (RAW264.7 [1]): Active | Activity (RAW264.7 [2]): 26.01%

CCS(=O)(=O)Nc1cccc(-c2cc([N+](=O)[O-])c3nnc(C)n3c2)c1
Activity (L02): Non-Toxic | Activity (RAW264.7 [2]): 26.74%

CCS(=O)(=O)Nc1cccc(-c2cc(NC(C)=O)c3nnc(C)n3c2)c1
Activity (L02): Non-Toxic | Activity (RAW264.7 [2]): 64.96%

CCS(=O)(=O)Nc1cccc(-c2cc(NS(=O)(=O)CC)c3nnc(C)n3c2)c1
Activity (L02): Non-Toxic | Activity (RAW264.7 [2]): 41.19%

CC(=O)Nc1cc(-c2cc(Cl)ccc2OCc2ccccc2)cn2c(C)nnc12
Activity (L02): Non-Toxic | Activity (RAW264.7 [2]): 27.05%

CCOc1cc(F)ccc1-c1cc(NS(=O)(=O)CC)c2nnc(C)n2c1
Activity (L02): Non-Toxic | Activity (RAW264.7 [2]): 34.85%

CCOc1ccc(C(=O)Nc2cc(-c3cc(F)ccc3OC)cn3c(C)nnc23)cc1
Activity (Mus musculus [3]): Active | Activity (L02): Non-Toxic | inhibition at 20 µM (RAW264.7 [1]): 52.6% | Activity (Mus musculus [4]): 52.52% | Activity [5]: Dose-dependent effect | Activity (RAW264.7 [6]): Active | Activity (RAW264.7 [7]): Active | Activity (Mus musculus [8]): Active | Activity (RAW264.7 [9]): Active | Activity (Mus musculus [10]): Active | Activity (RAW264.7 [11]): Active | inhibition [12]: Dose-dependent effect | Activity (RAW264.7 [2]): 28.01% | Activity (Mus musculus [13]): 65.39% | Activity (Mus musculus [14]): 8.39% | Activity (Mus musculus [15]): Active

COc1ncccc1-c1cc(NC(=O)C2CCCCC2)c2nnc(C)n2c1
Activity (L02): Non-Toxic | Activity (RAW264.7 [2]): 49.99%
